Compound activity as filed in PubChem.
Only some compounds are listed: those with a hit (about 1.8% of all), similar ones and a draw of the others.
M5 PAM – CHRM5 positive allosteric modulation; activation, % at 3 µM; hit rate 0.3% among 360,000; P08912; CHO-K1 hM5, Fluo-8 calcium, ACh EC20 PAM; 0% = ACh EC20, 100% = ACh EC100;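 active = activation above the run cutoff, the mean activation of all test compounds plus 3 SD, cut at about 18% in these data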
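Assay system: CHO-K1 hM5 cells / Incubation: Fluo-8 loading 80 min at 37 °C plus 30 min room temperature / Technique: Fluo-8 calcium dye fluorescence, kinetic read / Repeats: single replicate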
M4 antag – CHRM4 antagonism in calcium assay. P08173. CHO-hM4 cells, ACh EC80, Fluo-8 calcium fluorescence. inhibition, % at 3 µM. hit rate 0.73% among 360,000. AID 624125;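 active = inhibition above its plate's cutoff, the mean inhibition of sample wells plus 3 SD, cut at about 27% in these data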;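 also: 0% = acetylcholine EC80 with DMSO and 100% = DMSO without agonist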
Target sequence (P08173 whole entry, looked up): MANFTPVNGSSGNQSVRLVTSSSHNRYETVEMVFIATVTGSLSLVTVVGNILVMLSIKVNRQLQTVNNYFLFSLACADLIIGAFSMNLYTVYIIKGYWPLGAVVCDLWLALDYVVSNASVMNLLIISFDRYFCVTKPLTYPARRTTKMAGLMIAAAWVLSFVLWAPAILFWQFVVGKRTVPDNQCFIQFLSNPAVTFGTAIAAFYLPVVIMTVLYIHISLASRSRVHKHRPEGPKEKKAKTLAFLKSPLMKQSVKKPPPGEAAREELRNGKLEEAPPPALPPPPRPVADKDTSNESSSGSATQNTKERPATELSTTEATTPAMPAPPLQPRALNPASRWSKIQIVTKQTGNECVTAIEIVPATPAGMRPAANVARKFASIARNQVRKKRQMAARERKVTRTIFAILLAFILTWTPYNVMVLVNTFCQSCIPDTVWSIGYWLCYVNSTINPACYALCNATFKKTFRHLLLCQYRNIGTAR
M5 ag – agonists of human muscarinic M5 receptor (CHRM5); AID 624037; CHO-K1 hM5 cells, Fluo-8 calcium fluorescence; 0% DMSO wells, 100% maximal acetylcholine response; activation, % at 3 µM; P08912; hit rate 0.19% among 360,000;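 active = activation above the run's mean over test compounds plus 3 SD, cut at about 23% in these data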;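 also: signal is peak over basal fluorescence ratio across the kinetic read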
CHRM4 PAM – potentiates acetylcholine response at human M4 receptor | P08173 | CHO-K1 hM4/Gqi5, Fluo-8 calcium fluorescence, ACh EC20; 0% = ACh EC20, 100% = maximal ACh | activation, % at 3 µM | hit rate 0.4% among 360,000 | AID 624126;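 active = activation above its plate's cutoff, the mean activation of sample wells plus 3 SD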
CHRM4 agonist – CHRM4 agonism in calcium assay; CHO-K1 hM4/Gqi5, Fluo-8 calcium fluorescence; vehicle 0%, full acetylcholine response 100%; hit rate 0.14% among 360,000; AID 624127; activation, % at 3 µM; P08173;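 active = activation above the run mean over all test wells plus 3 SD, cut at about 32% in these data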;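 also: peak over basal fluorescence ratio per well then scaled between controls; 0% = DMSO wells and 100% = acetylcholine at EC100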
M5 antag – blocks acetylcholine activation of human M5 receptor. P08912. hit rate 0.59% among 360,000. inhibition, % at 3 µM. CHO-hM5 cells, Fluo-8 calcium fluorescence, ACh EC80;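 active = inhibition above a per-plate cutoff, the mean of that plate's test compounds plus 3 SD, cut at about 27% in these data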;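 also: 0% = acetylcholine EC80 with DMSO and 100% = DMSO without agonist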
* hit, by the source's call.

SMILES	M5 PAM	M4 antag	M5 ag	CHRM4 PAM	CHRM4 agonist	M5 antag
CCn1c(=O)c(C(=O)NNC(=O)c2ccccc2F)c(O)c2ccccc21	5	-3	-1	-11	4	3
COc1ccc(S(=O)(=O)Nc2ccc(S(=O)(=O)NCC3CCCO3)cc2)cc1 (stereo not given)	-5	2	1	-1	3	14
COCCNc1nc(NCc2ccccc2)nc2ccsc12	-22	100*	82*	-15	142*	97*
C=CCn1c(=S)[nH]c2cc(C(=O)NCCc3ccc(S(N)(=O)=O)cc3)ccc2c1=O	13	-8	5	10	0	-3
COc1cc(NC(=O)c2cc3ccccc3cc2O)c(OC)cc1Cl	-12	8	5	-13	18	17
CC1(C(=O)Nc2ccc3c(c2)OCCO3)CCN1C(=O)c1ccccc1CCc1ccccc1 (stereo not given)	-3	-1	1	-5	4	-1
O=C1c2ccccc2S(=O)(=O)c2cc(C(=O)N(c3ccccn3)c3ccccn3)ccc21	-19	-10	67*	2	77*	-2
O=C1C=CC(=O)N1c1cccc(-c2ccccc2)c1	-16	42*	-2	-49	16	2
CC(=O)Nc1ccc(/C=N/N2CCCCC2)cc1	20*	2	15	-11	1	-17
CC1CCC(C(C)C)C(OCC[N+](C)(C)C)C1 (stereo not given)	-20	99*	-7	-36	1	99*
CCCCc1nnc(NC(=O)c2oc3ccc(OC)cc3c2C)s1	19*	-15	-3	15	0	-16
Cc1cccc(NC(=O)CN2C(=O)NC3(CCCCCCC3)C2=O)c1C	3	-6	3	1	1	21
C[C@@H]1CN([C@H](C)CO)C(=O)CCCn2nncc2CO[C@@H]1CN(C)S(=O)(=O)c1cccc(F)c1	-1	-1	0	-3	1	-3
CC(C)(C)C(=O)Nc1ccc(N2CCCC2)cc1	4	44*	-5	-22	1	-1
CC(C)NC(=O)C1CCN(C2CCN(C(=O)c3scc4c3CCCC4)CC2)CC1	3	5	-4	-2	1	2
CCN(C(=O)CN1C(=O)NC2(CCC(C)CC2)C1=O)C1CCCCC1 (stereo not given)	3	-7	0	2	0	-2
O=c1[nH]c(C2CCCN(S(=O)(=O)c3ccccc3Cl)C2)nc2c1nnn2Cc1ccc2c(c1)OCCO2 (stereo not given)	-3	-9	-6	-8	3	-6
CCCC(=O)Nc1nc2ccc(S(=O)(=O)N3CCCCC3)cc2s1	-10	-8	8	1	7	3
CC(C)(C)NC(=S)NC(=O)C12CCC3CC(CC(C3)C1)C2	-2	-4	-3	0	0	13
COc1ccc(CNC(=O)C2CCN(S(=O)(=O)c3ccc4c(c3)C(C)(C)C(=O)N4C)CC2)cc1	-5	101*	0	-21	-3	0
COc1cc(/C=C(\C#N)c2nc3ccccc3s2)cc([N+](=O)[O-])c1O	0	15	7	7	3	0
COc1ccc2c(/C=N/NS(=O)(=O)c3ccc(C)cc3)c[nH]c2c1	7	5	1	2	1	-8
CC(C)CCN1C(=O)c2ccccc2C1C(=O)NCc1cccnc1 (stereo not given)	3	10	-8	21*	2	-9
COc1cc(/C=C(/NC(=O)c2ccccc2)C(=O)N2CCOCC2)c([N+](=O)[O-])cc1OC	-6	8	-2	-1	1	29*
COCCCNc1c2c3c(cccc3[nH]c1=O)C(=O)c1ccccc1-2	-26	53*	94*	-18	305*	41*
O=C(CCn1cnc(-c2ccccc2)c1-c1ccccc1)N/N=C/c1ccc(O)cc1	-4	-5	-2	-1	0	5
c1ccc(N2OCC3Cn4c(nc5ccccc54)C32)cc1 (stereo not given)	6	-1	4	24*	2	-13
